# Reference: ChEMBL document CHEMBL4257566, “Design, synthesis and structure-based optimization of novel isoxazole-containing benzamide derivatives as FtsZ modulators” (Eur J Med Chem, 2018)
# Calls of active or inactive are those of the source. No cut-off for these calls is given here.
# Experiments:
# Staphylococcus aureus [1] = experiment: Antibacterial activity against clinical isolate of penicillin-resistant Staphylococcus aureus after 24 hrs by broth microdilution based CLSI method; format: functional
# Bacillus pumilus = experiment: Antibacterial activity against Bacillus pumilus CMCC63202 after 24 hrs by broth microdilution based CLSI method; format: functional; settings: CMCC63202, 24 h
# Pseudomonas aeruginosa = experiment: Antibacterial activity against Pseudomonas aeruginosa ATCC 27853 after 24 hrs by broth microdilution based CLSI method; format: functional; settings: ATCC 27853, 24 h
# Escherichia coli = experiment: Antibacterial activity against Escherichia coli ATCC 25922 after 24 hrs by broth microdilution based CLSI method; format: functional; settings: ATCC 25922, 24 h
# Staphylococcus aureus [2] = experiment: Antibacterial activity against methicillin-resistant Staphylococcus aureus ATCC 43300 after 24 hrs by broth microdilution based CLSI method; format: functional; settings: ATCC 43300, 24 h
# Staphylococcus aureus [3] = experiment: Antibacterial activity against Staphylococcus aureus ATCC 25923 after 24 hrs by broth microdilution based CLSI method; format: functional; settings: ATCC 25923, 24 h
# HeLa = experiment: Cytotoxicity in human HeLa cells assessed as reduction in cell viability after 36 hrs by MTT assay; format: cell-based
# Procedure, shortened: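 HeLa cells seeded at 10⁴ cells/well and left overnight, then exposed to compound for 36 h. MTT (5 mg/mL solution) added for 4 h at 37 °C, medium replaced by DMSO for 10 min, absorbance read at 570 nm.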
# Bacillus subtilis [4] = experiment: Antibacterial activity against Bacillus subtilis ATCC 9372 after 24 hrs by broth microdilution based CLSI method; format: functional; settings: ATCC 9372, 24 h
# Staphylococcus aureus [5] = experiment: Selectivity ratio of MBC for Staphylococcus aureus ATCC 25923 to MIC for Staphylococcus aureus ATCC 25923; format: functional
# Staphylococcus aureus [6] = experiment: Bactericidal activity against Staphylococcus aureus ATCC 25923 incubated for 24 hrs followed by plating onto tryptic soy agar plates and further incubated for 24 hrs by broth microdilution based CLSI method; format: functional; settings: ATCC 25923, 24 h
# Staphylococcus aureus [7] = experiment: Antibacterial activity against Staphylococcus aureus; format: functional
# Procedure, shortened: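 CLSI broth microdilution: log-phase bacteria added to 2-fold serial dilutions (64 to 0.125 µg/mL) in cation-adjusted Mueller-Hinton broth, incubated aerobically 24 h at 37 °C. MIC read by turbidity as the last well showing no growth.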
# Staphylococcus aureus [8] = experiment: Antibacterial activity against methicillin-resistant Staphylococcus aureus ATCC 43300 infected in mouse assessed as reduction of bacterial burden in blood at 30 mg/kg, ip administered 0.1, 6 hrs postinfection and measured at 24 hrs post last dose; format: functional, organism-based
# Staphylococcus aureus [9] = experiment: Bactericidal activity against clinical isolate of penicillin-resistant Staphylococcus aureus incubated for 24 hrs followed by plating onto tryptic soy agar plates and further incubated for 24 hrs by broth microdilution based CLSI method; format: functional
# Procedure, shortened: (§1)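 MBC taken from the CLSI broth microdilution plates. These held 2-fold serial dilutions from 64 to 0.125 µg/mL in cation-adjusted Mueller-Hinton broth, seeded with log-phase bacteria and incubated aerobically for 24 h at 37 °C. Well aliquots were plated on TSA and colonies counted after 24 h. MBC is the lowest concentration giving a ≥3-log CFU reduction.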
# Staphylococcus aureus [10] = experiment: Bactericidal activity against methicillin-resistant Staphylococcus aureus ATCC 43300 incubated for 24 hrs followed by plating onto tryptic soy agar plates and further incubated for 24 hrs by broth microdilution based CLSI method; format: functional; settings: ATCC 43300, 24 h; procedure, shortened: as §1
# Mus musculus = experiment: Toxicity in mouse infected with methicillin-resistant Staphylococcus aureus ATCC 43300 assessed as mouse death at 30 mg/kg, ip administered 0.1, 6 hrs postinfection and measured after 1 week; format: organism-based; settings: in vivo, 168 h
# Procedure, shortened: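 KM mice (about 20 g) infected i.v. with 5.4 × 10⁷ CFU MRSA in 0.1 mL saline. Dosing i.p. in vehicle of 1% DMAC, 30% TEG, 7% HPβCD in water (final), with a vehicle-only group. Deaths recorded for one week after bacterial inoculation.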
# Staphylococcus aureus [11] = experiment: Bactericidal activity against methicillin-resistant Staphylococcus aureus ATCC 43300 assessed as reduction in viable bacterial count at 8 ug/ml after 24 hrs by time-kill assay; format: functional, organism-based
# Procedure, shortened: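 Growing culture diluted to about 10⁶ CFU/mL in CAMH broth containing compound, then shaken at 37 °C. At set times, samples were serially diluted tenfold in CAMH broth and three dilutions plated on TSA. CFU/mL counted after 24 h at 37 °C. Detection limit 10³ CFU/mL. Points are the mean of two independent runs, with SD.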
# [12] = target: T1, Cell division protein FtsZ (Bacillus subtilis (strain 168)) (UniProt P17865); experiment: Induction of Bacillus subtilis FtsZ polymerization in presence of GTP by microtiter plate-based light-scattering assay
# T1 sequence (whole entry): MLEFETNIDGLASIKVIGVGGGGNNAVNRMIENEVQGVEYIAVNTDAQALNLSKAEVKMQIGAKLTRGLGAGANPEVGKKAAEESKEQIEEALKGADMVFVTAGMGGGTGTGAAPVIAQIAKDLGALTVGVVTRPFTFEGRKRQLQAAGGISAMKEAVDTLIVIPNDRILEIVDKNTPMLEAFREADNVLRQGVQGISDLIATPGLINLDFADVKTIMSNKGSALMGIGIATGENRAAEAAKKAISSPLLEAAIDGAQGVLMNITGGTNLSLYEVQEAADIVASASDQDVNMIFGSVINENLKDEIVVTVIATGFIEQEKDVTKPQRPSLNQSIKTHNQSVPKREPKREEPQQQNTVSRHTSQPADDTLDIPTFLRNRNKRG
# Procedure, shortened: (§2)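 Recombinant purified B. subtilis FtsZ (5 µM) with 1 mM GTP in 50 mM MES, 50 mM KCl, 2 mM magnesium acetate, compound 0–10 µg/mL. Polymerization followed as light scattering (A340) continuously at 25 °C for 30 min. DMSO vehicle and a non-FtsZ control were included.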
# Bacillus subtilis [13] = experiment: Potency index, ratio of PC190723 MIC to test compound MIC for antibacterial activity against Bacillus subtilis ATCC 9372 after 24 hrs by broth microdilution based CLSI method
# [14] = target: T1, Cell division protein FtsZ (Bacillus subtilis (strain 168)); experiment: Induction of Bacillus subtilis FtsZ polymerization at 10 ug/ml in presence of GTP by microtiter plate-based light-scattering assay; procedure, shortened: as §2
SMILES,MIC (Staphylococcus aureus [1]) [µg/mL],MIC (Bacillus pumilus) [µg/mL],MIC (Pseudomonas aeruginosa) [µg/mL],MIC (Escherichia coli) [µg/mL],MIC (Staphylococcus aureus [2]) [µg/mL],MIC (Staphylococcus aureus [3]) [µg/mL],MIC (Bacillus subtilis [4]) [µg/mL],also measured
Cc1cc(C(C)(C)C)cc(C)c1-c1cc(COc2ccc(F)c(C(N)=O)c2F)no1,2,0.06,> 64,> 64,2,1,> 64,IC50 (HeLa): > 128 µg/mL
CC[C@H]1OC(=O)[C@H](C)[C@@H](O[C@H]2C[C@@](C)(OC)[C@@H](O)[C@H](C)O2)[C@H](C)[C@@H](O[C@@H]2O[C@H](C)C[C@H](N(C)C)[C@H]2O)[C@](C)(OC)C[C@@H](C)C(=O)[C@H](C)[C@@H](O)[C@]1(C)O [CLARITHROMYCIN],–,–,–,–,–,0.125,–,Ratio (Staphylococcus aureus [5]): 32; MBC (Staphylococcus aureus [6]): 4 µg/mL
NC(=O)c1c(F)ccc(OCc2nc3cc(Cl)cnc3s2)c1F,1,0.5,> 64,> 64,1,1,0.5,MIC (Staphylococcus aureus [7]): 1 µg/mL
CCCCC(CC)COc1ccc(F)c(C(N)=O)c1F (stereo not given),–,–,–,–,–,–,–,MIC (Staphylococcus aureus [7]): 4 µg/mL
NC(=O)c1c(F)ccc(OCc2ccccc2)c1F,–,–,–,–,–,–,–,MIC (Staphylococcus aureus [7]): 32 µg/mL
CC(=O)NC[C@H]1CN(c2ccc(N3CCOCC3)c(F)c2)C(=O)O1 [LINEZOLID],–,1,> 64,> 64,1,–,1,Activity (Staphylococcus aureus [8]): Active; MBC (Staphylococcus aureus [9]): 32 µg/mL; MBC (Staphylococcus aureus [6]): 32 µg/mL; MBC (Staphylococcus aureus [10]): 32 µg/mL; Activity (Mus musculus): Non-Toxic; Activity (Staphylococcus aureus [11]): Active
O=C(O)c1cn(C2CC2)c2cc(N3CCNCC3)c(F)cc2c1=O,–,–,–,–,–,–,–,Activity [12]: inactive
CC(C)(C)c1ccc(-c2ccc(CNC(=N)N)cc2)cc1,–,–,–,–,–,–,–,MIC (Staphylococcus aureus [7]): 1 µg/mL
COc1cccc(-c2cc(COc3ccc(F)c(C(N)=O)c3F)no2)c1,> 64,> 64,> 64,> 64,> 64,> 64,64,–
NC(=O)c1c(F)ccc(OCc2cc(-c3ccc4c(c3)OCO4)no2)c1F,> 64,> 64,> 64,> 64,> 64,> 64,4,–
CCCOc1cccc(-c2cc(COc3ccc(F)c(C(N)=O)c3F)no2)c1,> 64,> 64,> 64,> 64,> 64,> 64,4,–
CCCOc1ccc(-c2cc(COc3ccc(F)c(C(N)=O)c3F)on2)cc1,> 64,> 64,> 64,> 64,> 64,> 64,16,–
CCCCc1ccc(-c2cc(COc3ccc(F)c(C(N)=O)c3F)on2)cc1,> 64,0.25,> 64,> 64,2,> 64,0.03,Ratio (Bacillus subtilis [13]): >16
NC(=O)c1c(F)ccc(OCc2cc(-c3ccc(Cl)cc3Cl)no2)c1F,> 64,0.5,> 64,> 64,4,8,0.5,–
CCCCOc1ccc(-c2cc(COc3ccc(F)c(C(N)=O)c3F)on2)cc1,> 64,> 64,> 64,> 64,> 64,> 64,> 64,–
NC(=O)c1c(F)ccc(OCc2cc(-c3ccc(Cl)c(Cl)c3)no2)c1F,> 64,> 64,> 64,> 64,> 64,> 64,64,–
NC(=O)c1c(F)ccc(OCc2cc(-c3ccc(Cl)cc3Cl)on2)c1F,> 64,8,> 64,> 64,> 64,> 64,0.5,–
CC(C)(C)c1ccc(-c2cc(COc3ccc(F)c(C(N)=O)c3F)on2)cc1,8,0.25,> 64,> 64,4,8,0.03,Activity [14]: inactive; IC50 (HeLa): > 128 µg/mL; Ratio (Bacillus subtilis [13]): >16
Nc1nonc1C(=O)N/N=C/c1cc(Cl)cc(Cl)c1O,–,–,–,–,–,–,–,MIC (Staphylococcus aureus [7]): 16 µg/mL
NC(=O)c1c(F)ccc(OCc2cc(-c3ccc(Br)cc3)no2)c1F,> 64,> 64,> 64,> 64,> 64,> 64,1,–
COc1ccc(-c2cc(COc3ccc(F)c(C(N)=O)c3F)on2)cc1OC,> 64,> 64,> 64,> 64,> 64,> 64,> 64,–
NC(=O)c1c(F)ccc(OCc2noc(-c3ccc(Cl)cc3)c2Br)c1F,> 64,> 64,> 64,> 64,> 64,> 64,> 64,–
